Laboratory results reported in ChEMBL document CHEMBL3576783, “Synthesis and evaluation of 1,2,4-triazolo[1,5-a]pyrimidines as antibacterial agents against Enterococcus faecium” (J Med Chem, 2015).
Converted amounts (≈) assume the structure as drawn. The source made the active and inactive calls. No cut-off for these calls is given here.

Tests used:
Staphylococcus aureus [1] = assay: Antibacterial activity against Staphylococcus aureus ATCC 29213 assessed as bacterial growth inhibition after 16-20 hrs by broth microdilution method; format: functional, organism-based
Summary of the method: (§1)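 CLSI broth microdilution in cation-adjusted Mueller Hinton II broth, run in triplicate. Cultures grown to OD600 about 0.60-0.80, diluted 100-fold, final inoculum 5×10^5 CFU/mL. Compounds diluted from 5 mg/mL DMSO stocks; final 2% (v/v) DMSO plus 0.25% (v/v) glacial acetic acid. Plates incubated at 35 °C for 16-20 h before reading the MIC.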

Klebsiella pneumoniae = assay: Antibacterial activity against Klebsiella pneumoniae ATCC 700603 assessed as bacterial growth inhibition after 16-20 hrs by broth microdilution method; format: functional, organism-based; summary of the method: as §1
Acinetobacter baumannii = assay: Antibacterial activity against Acinetobacter baumannii ATCC 17961 assessed as bacterial growth inhibition after 16-20 hrs by broth microdilution method; format: functional, organism-based; summary of the method: as §1
Pseudomonas aeruginosa = assay: Antibacterial activity against Pseudomonas aeruginosa ATCC 27853 assessed as bacterial growth inhibition after 16-20 hrs by broth microdilution method; format: functional, organism-based; summary of the method: as §1
Enterobacter sp. = assay: Antibacterial activity against Enterobacter sp. assessed as bacterial growth inhibition after 16-20 hrs by broth microdilution method; format: functional, organism-based; summary of the method: as §1
Enterococcus faecium [2] = assay: Antibacterial activity against copper, erythromycin, teracycline-resistant and vancomycin and teicoplanin-sensitive Enterococcus faecium ATCC BAA2127 assessed as bacterial growth inhibition after 16-20 hrs by broth microdilution method; format: functional
Summary of the method: (§2)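 CLSI broth microdilution in cation-adjusted Mueller Hinton II broth, triplicate. Cultures grown to OD600 about 0.60-0.80, diluted 100-fold; final inoculum 5×10^5 CFU/mL. Compounds from 5 mg/mL DMSO stock diluted in medium, final 2% (v/v) DMSO plus 0.25% (v/v) glacial acetic acid. Incubated 35 °C, 16-20 h, then MIC read.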

Enterococcus faecium [3] = assay: Antibacterial activity against vancomycin-susceptible Enterococcus faecium 119-39A assessed as bacterial growth inhibition after 16-20 hrs by broth microdilution method; format: functional; summary of the method: as §2
Enterococcus faecium [4] = assay: Antibacterial activity against Enterococcus faecium C9 assessed as bacterial growth inhibition after 16-20 hrs by broth microdilution method; format: functional; summary of the method: as §2
Enterococcus faecium [5] = assay: Antibacterial activity against Enterococcus faecium C38 assessed as bacterial growth inhibition after 16-20 hrs by broth microdilution method; format: functional; summary of the method: as §2
Enterococcus faecium [6] = assay: Antibacterial activity against Enterococcus faecium C68 assessed as bacterial growth inhibition after 16-20 hrs by broth microdilution method; format: functional; summary of the method: as §2
Liver = assay: Half life in human liver S9 at 10 uM after 60 mins by UPLC analysis; format: ADME, subcellular, Liver S9 fraction; conditions: s9, 1 h
Summary of the method: (§3)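 Pooled human liver S9 (1 mg/mL) with 1 mM NADPH and 10 μM compound in sodium phosphate buffer (0.20 M phosphate, 0.15 M NaCl, pH 7.4), 37 °C for 60 min. Six time points quenched in acetonitrile with internal standard, analysed by UPLC-MRM. Half-life taken from first-order rate constant; CLint scaled with 45 mg protein/g liver and 20 g liver/kg. Run in duplicate.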

[7] = Apparent intrinsic clearance in human liver S9 at 10 uM after 60 mins by UPLC analysis; format: ADME, subcellular, Liver S9 fraction; conditions: read-out: CLH(app); summary of the method: as §3
Plasma = assay: Plasma protein binding in human at 10 uM by rapid equilibrium dialysis method; format: ADME, cell-free
Summary of the method: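 Human plasma centrifuged to clear particulates, spiked with compound to final 10 μM in 0.1% DMSO. Dialysed against 0.1 M sodium phosphate buffer, pH 7.4, at 37 °C overnight with shaking in a rapid equilibrium dialysis device. Buffer and plasma sides extracted with acetonitrile containing internal standard and analysed by UPLC-MRM. Binding calculated as (Cp−Cf)/Cp×100.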

[8] = Induction of hemolysis in RBC (unknown origin) at 64 ug/ml; conditions: erythrocytes
Staphylococcus aureus [9] = assay: Inhibition of Staphylococcus aureus PBP2a up to 100 ug/ml by BIOCILLIN FL based fluorescence analysis
Summary of the method: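 Recombinant purified PBP2a (final 2 μM) preincubated with inhibitor in 25 mM Hepes, 1 M NaCl, pH 7.0, 37 °C, 10 min. BOCILLIN FL (final 20 μM) then added for 10 min at 37 °C. Samples boiled in SDS buffer and run on 12% SDS-PAGE. Fluorescent bands scanned and quantified against a no-inhibitor control.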

BL21-DE3 = assay: Inhibition of Enterococcus faecium D63r PBP5fm expressed in Escherichia coli BL21 (DE3) cells up to 100 ug/ml after 10 to 20 mins by BIOCILLIN FL-based fluorescence assay
Summary of the method: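 Recombinant PBP5fm lacking the signal peptide, expressed in E. coli BL21(DE3) and purified by anion-exchange then chelating chromatography. Enzyme (40 μM) preincubated with inhibitor in 25 mM Hepes, 1 M NaCl, pH 7.0 at 37 °C for 20 min. BOCILLIN FL (30 μM) then added for a further 20 min. Bands resolved on 12% SDS-PAGE and fluorescence quantified against a no-inhibitor control.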

Enterococcus faecium [10] = assay: microbe, parasite or virus in culture; conditions: NCTC 7171
Enterococcus faecium [11] = assay: Antibacterial activity against vancomycin and teicoplanin-resistant Enterococcus faecium ATCC 700221 isolated from human faeces assessed as bacterial growth inhibition after 16-20 hrs by broth microdilution method; format: functional; conditions: ATCC 700221, Feces
Summary of the method: as §2, with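 “Broth” for “CLSI broth”, “broth, run to CLSI method,” for “broth,”, “Cells” for “Cultures”, “~0.60-0.80,” for “about 0.60-0.80,”, “stocks” for “stock”, “°C for” for “°C,”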

Enterococcus faecium [12] = assay: Inhibition of peptidoglycan synthesis in Enterococcus faecium NCTC 7171 assessed as decrease in D-[2,3-3H]-alanine incorporation at 8 ug/ml after 120 mins by liquid scintillation counting analysis; format: functional, organism-based
Summary of the method: (§4)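 E. faecium NCTC 7171 grown in brain-heart infusion at 37 °C to early-log phase. Tritiated precursor (1 uCi/mL) added and incubated 5 min; compound then added at 8 μg/mL with DMSO negative control, followed by 2 h growth. Samples taken every 20 min, precipitated in 20% ice-cold TCA, filtered, washed with TCA and ethanol, and scintillation-counted in duplicate. Value reported at 120 min.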

Enterococcus faecium [13] = assay: Inhibition of DNA replication in Enterococcus faecium NCTC 7171 assessed as decrease in [methyl-3H]-thymidine incorporation into DNA at 8 ug/ml after 120 mins by liquid scintillation counting analysis; format: functional, organism-based; summary of the method: as §4
Enterococcus faecium [14] = assay: Inhibition of transcription in Enterococcus faecium NCTC 7171 assessed as decrease in [5,6-3H]-uridine incorporation into RNA at 8 ug/ml after 120 mins by liquid scintillation counting analysis; format: functional, organism-based; summary of the method: as §4
Enterococcus faecium [15] = assay: Inhibition of translation in Enterococcus faecium NCTC 7171 assessed as decrease in L-[4,5-3H]-leucine incorporation into protein at 8 ug/ml after 120 mins by liquid scintillation counting analysis; format: functional, organism-based; summary of the method: as §4
Escherichia coli = assay: Effect on beta-galactosidase reporter gene translation in Escherichia coli S30 extract by transcription/translation assay; format: functional

CC1=C(C(N)=O)C(c2ccc(C(C)C)cc2)n2nc(SCc3ccccc3)nc2N1 (stereo not given)
inhibition (Staphylococcus aureus [1]): inactive
inhibition (Klebsiella pneumoniae): inactive
inhibition (Acinetobacter baumannii): inactive
inhibition (Pseudomonas aeruginosa): inactive
inhibition (Enterobacter sp.): inactive
MIC (Enterococcus faecium [2]): 4 µg/mL (≈ 9.53 µM)
MIC (Enterococcus faecium [3]): 4 µg/mL (≈ 9.53 µM)
MIC (Enterococcus faecium [4]): 16 µg/mL (≈ 38.1 µM)
MIC (Enterococcus faecium [5]): 16 µg/mL (≈ 38.1 µM)
MIC (Enterococcus faecium [6]): 16 µg/mL (≈ 38.1 µM)
t1/2 (Liver): 56 min
CLint scaled at 10 µM [7]: 11.1 mL/min/kg
PPB (Plasma): 98.7%
Activity [8]: 22%
inhibition (Staphylococcus aureus [9]): inactive
inhibition (BL21-DE3): inactive
MBC (Enterococcus faecium [10]): 32 µg/mL (≈ 76.3 µM)
MIC (Enterococcus faecium [10]): 8 µg/mL (≈ 19.1 µM)

CC1=C(C(N)=O)C(c2ccc(OC(C)C)cc2)n2nc(SCc3ccccc3)nc2N1 (stereo not given)
MIC (Enterococcus faecium [2]): 16 µg/mL (≈ 36.7 µM)
MIC (Enterococcus faecium [11]): 8 µg/mL (≈ 18.4 µM)
MIC (Enterococcus faecium [5]): 32 µg/mL (≈ 73.5 µM)
t1/2 (Liver): 57 min
CLint scaled at 10 µM [7]: 10.9 mL/min/kg
Activity [8]: < 1%
MIC (Enterococcus faecium [10]): 4 µg/mL (≈ 9.18 µM)

CC1=C(C(N)=O)C(c2ccc(N(C)C)cc2)n2nc(SCc3ccccc3)nc2N1 (stereo not given)
MIC (Enterococcus faecium [2]): 4 µg/mL (≈ 9.51 µM)
MIC (Enterococcus faecium [3]): 4 µg/mL (≈ 9.51 µM)
MIC (Enterococcus faecium [11]): 4 µg/mL (≈ 9.51 µM)
MIC (Enterococcus faecium [5]): 16 µg/mL (≈ 38 µM)
t1/2 (Liver): > 60 min
CLint scaled at 10 µM [7]: < 10.4 mL/min/kg
PPB (Plasma): 97.6%
Activity [8]: 2%
inhibition (Enterococcus faecium [12]): Active
inhibition (Enterococcus faecium [13]): inactive
inhibition (Enterococcus faecium [14]): inactive
inhibition (Enterococcus faecium [15]): inactive
Activity (Escherichia coli): inactive
MBC (Enterococcus faecium [10]): 32 µg/mL (≈ 76.1 µM)
MIC (Enterococcus faecium [10]): 4 µg/mL (≈ 9.51 µM)

CC1=C(C(N)=O)C(c2ccc(N(C)C)cc2)n2nc(SCc3ccc(C#N)cc3)nc2N1 (stereo not given)
MIC (Enterococcus faecium [3]): 8 µg/mL (≈ 18 µM)
MIC (Enterococcus faecium [11]): 8 µg/mL (≈ 18 µM)
MIC (Enterococcus faecium [4]): 4 µg/mL (≈ 8.98 µM)
MIC (Enterococcus faecium [5]): 16 µg/mL (≈ 35.9 µM)
MIC (Enterococcus faecium [6]): 4 µg/mL (≈ 8.98 µM)
t1/2 (Liver): > 60 min
CLint scaled at 10 µM [7]: < 10.4 mL/min/kg
PPB (Plasma): 96.8%
Activity [8]: 1%
inhibition (Staphylococcus aureus [9]): inactive
inhibition (BL21-DE3): inactive
MBC (Enterococcus faecium [10]): 16 µg/mL (≈ 35.9 µM)

CN[C@H](CC(C)C)C(=O)N[C@H]1C(=O)N[C@@H](CC(N)=O)C(=O)N[C@H]2C(=O)N[C@H]3C(=O)N[C@H](C(=O)N[C@H](C(=O)O)c4cc(O)cc(O)c4-c4cc3ccc4O)[C@H](O)c3ccc(c(Cl)c3)Oc3cc2cc(c3O[C@@H]2O[C@H](CO)[C@@H](O)[C@H](O)[C@H]2O[C@H]2C[C@](C)(N)[C@H](O)[C@H](C)O2)Oc2ccc(cc2Cl)[C@H]1O [VANCOMYCIN]
MIC (Enterococcus faecium [11]): 16 µg/mL (≈ 11 µM)
MIC (Enterococcus faecium [5]): 64 µg/mL (≈ 44.2 µM)
MIC (Enterococcus faecium [6]): 64 µg/mL (≈ 44.2 µM)
